Legend:
[1] = system: L1210; test: Intracellular level of conjugate in L1210 cells in the presence of DFMO at 10 uM; format: functional, cell-based; conditions: Mus musculus
In short: (§1)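 L1210 cells in RPMI 1640/10% FCS with 2 mM aminoguanidine, seeded at 4 × 10⁴ cells/mL. Conjugate, with or without 5 mM DFMO, added at seeding; cells cultured 48 h, washed in cold NaCl, and extracted with 0.2 N HClO₄. Conjugate and free putrescine, spermidine and spermine quantified by ion-pair HPLC (UV 254 nm, fluorescence ex 345/em 455 nm); normalised to protein. Student's t-test, p<0.05.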

[2] = system: CHO; test: Cellular uptake in CHO cells at 10 uM; format: ADME, cell-based, Cricetulus griseus; conditions: chinese hamster
In short: (§2)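 CHO (RPMI 1640, 10% FCS, 2 mM aminoguanidine) and CHO-MG (plus L-proline) cells seeded at 2 × 10⁵ cells/mL. Conjugate added 24 h after seeding and cells harvested 24 h later, then washed in cold 0.14 M NaCl and sonicated in 0.2 N HClO₄. Supernatant analysed by ion-pair reversed-phase HPLC (n-octanesulfonate), expressed as nmol/mg protein; mean ± SD of three determinations.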

[3] = system: CHO; test: Cellular uptake in CHO cells at 5 uM; format: ADME, cell-based, Cricetulus griseus; conditions: chinese hamster; in short: as §2
[4] = system: CHO-MG; test: Cellular uptake in CHO-MG cells at 10 uM; format: ADME, cell-based, Cricetulus griseus; conditions: chinese hamster; in short: as §2
[5] = system: CHO-MG; test: Cellular uptake in CHO-MG cells at 5 uM; format: ADME, cell-based, Cricetulus griseus; conditions: chinese hamster; in short: as §2
[6] = system: CHO-MG; test: Selectivity for uptake in CHO cell line over CHO-MG cell line at 10 uM; format: functional, cell-based; conditions: Cricetulus griseus
In short: (§3)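 Ratio of intracellular conjugate level in CHO over CHO-MG cells. Both lines were exposed to conjugate 24 h after seeding at 2 × 10⁵ cells/mL, for 24 h with 2 mM aminoguanidine in the medium. Levels were measured by ion-pair HPLC of perchloric extracts and normalised to protein (nmol/mg).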

[7] = Selectivity for uptake in CHO cell line over CHO-MG cell line at 5 uM; format: functional, Cricetulus griseus; in short: as §3
[8] = system: L1210; test: Intracellular level of putrescine in L1210 cells in the absence of DFMO at 10 uM; format: functional, cell-based; conditions: Mus musculus; in short: as §1
[9] = system: L1210; test: Intracellular level of spermine in L1210 cells in the absence of DFMO at 10 uM; format: functional, cell-based; conditions: Mus musculus; in short: as §1
[10] = system: L1210; test: Intracellular level of conjugate in L1210 cells in the absence of DFMO at 10 uM; format: functional, cell-based; conditions: Mus musculus; in short: as §1
[11] = system: L1210; test: Intracellular level of spermine in L1210 cells in the presence of DFMO at 10 uM; format: functional, cell-based; conditions: Mus musculus; in short: as §1
[12] = target: Phosphodiesterase 1 (Bos taurus, UniProt Q01061+P14100); test: Inhibition of bovine calmodulin-activated cAMP dependent phosphodiesterase; format: protein assay
In short: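 Crude bovine heart PDE preparation containing calmodulin and Ca²⁺ (0.2 milliunit). Incubated 20 min at 37 °C with 0.1 mM [8-³H]cAMP and graded drug concentrations in 30 mM Tris-HCl, 3 mM MgSO₄, 0.6 mM AMP. Stopped with ZnSO₄; Ba(OH)₂ precipitated AMP with BaSO₄; supernatant radioactivity counted. IC50 is the concentration giving 50% inhibition.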

[13] = system: L1210; test: Intracellular level of spermidine in L1210 cells in the absence of DFMO at 10 uM; format: functional, cell-based; conditions: Mus musculus; in short: as §1
[14] = system: L1210; test: Intracellular level of spermidine in L1210 cells in the presence of DFMO at 10 uM; format: functional, cell-based; conditions: Mus musculus; in short: as §1

Row | Drug uptake [2] | Drug uptake [3] | Drug uptake [4] | Drug uptake [5] | IC50 [12] | SMILES | Drug uptake [1] | Ratio [6] | Selectivity ratio [7] | Drug uptake [8] | Drug uptake [9] | Drug uptake [10] | Drug uptake [11] | Drug uptake [13] | Drug uptake [14]
1 | 0.029 nmol/mg | 0.029 nmol/mg | 0.022 nmol/mg | 0.029 nmol/mg | > 500 µM | NCCCNCCCCNCCCNC1=Nc2ccccc2CC1 | 2.4 nmol/mg | 1.3 | 1 | 0.33 nmol/mg | 13.9 nmol/mg | 1.5 nmol/mg | 13.9 nmol/mg | 8.1 nmol/mg | 4.2 nmol/mg
2 | 2.1 nmol/mg | 1.2 nmol/mg | 0.37 nmol/mg | 0.26 nmol/mg | > 500 µM | NCCCCNC1=Nc2ccccc2CC1 | 0.34 nmol/mg | 5.7 | 4.6 | 1.8 nmol/mg | 12.5 nmol/mg | 0.26 nmol/mg | 16.5 nmol/mg | 21 nmol/mg | 0.94 nmol/mg

Source: ChEMBL document CHEMBL1148584, “Effect of polyamine homologation on the transport and biological properties of heterocyclic amidines” (J Med Chem, 2006)
